Measured values published in ChEMBL document CHEMBL3414483, “New heterocyclic hybrids of pyrazole and its bioisosteres: design, synthesis and biological evaluation as dual acting antimalarial-antileishmanial agents” (Eur J Med Chem, 2015).
≈ marks a conversion by molar mass, not a printed value.

How the values were obtained:
Plasmodium berghei [1] = experiment: Antimalarial activity against Plasmodium berghei str. ANKA infected in Swiss albino mouse assessed as parasitemia at 0.048 mmol/kg/day, po qd […] by microscopic analysis relative to control; assay type: functional
Summary of the method: (§1)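 Four-day suppressive test. Mice were infected iv on day 0 with 0.2 ml of 2 × 10^7 P. berghei ANKA-parasitized erythrocytes from a donor mouse, diluted in saline. From 2 h post-infection they were dosed orally at 0.048 mmol/kg/day for days 0–3, five mice per group. The vehicle was 7% Tween and 3% ethanol in water. On day 4, Giemsa smears were scored over 5 fields of about 100 RBC each. Suppression was calculated relative to the vehicle group, taken as 100%.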

Mus musculus [2] = experiment: Toxicity in mouse up to 100 mg/kg administered via parenteral route; assay type: organism-based; set-up: dose 100 mg/kg; settings: in vivo
Summary of the method: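 Groups of six mice received intraperitoneal doses of 10, 25, 50, 75 and 100 mg/kg, with propylene glycol as the vehicle control.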

Leishmania aethiopica [3] = experiment: Antileishmanial activity against amastigote stage of Leishmania aethiopica after 72 hrs by resazurin staining-based fluorescence assay; assay type: functional, organism-based
Summary of the method: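 Axenic L. aethiopica amastigotes (50 µl of 2 × 10^7 cells/ml) exposed to serial dilutions at final 0.04–10 µg/ml for 72 h at 31 °C, humidified, 5% CO₂. Resazurin was added at 68 h and fluorescence read at 72 h (ex 530/em 590 nm). EC50 from sigmoidal dose–response fits, mean ± SD of triplicate experiments run in duplicate. Controls were medium alone and 1% DMSO.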

Leishmania aethiopica [4] = experiment: Ratio of amphotericin IC50 to compound IC50 for promastigote stage of Leishmania aethiopica; assay type: functional
Plasmodium berghei [5] = experiment: Antimalarial activity against Plasmodium berghei str. ANKA infected in Swiss albino mouse assessed as supression of parasitemia at 0.048 mmol/kg/day, po qd for 3 days by microscopic analysis relative to control; assay type: functional; summary of the method: as §1
Mus musculus [6] = experiment: Toxicity in mouse assessed as change in weight at 25 to 300 mg/kg, po measured for 3 days; assay type: organism-based; set-up: dose 25-300 mg/kg, route oral; settings: in vivo, 72 h
Summary of the method: (§2)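 Male mice (26-32 g), six per group, fasted overnight and weighed. Compounds given orally as suspension in 1% gum acacia at 25, 50, 100, 200 and 300 mg/kg/day; vehicle control at up to 1 ml/100 g. Mortality recorded after 24 h; weight and deaths followed over 3 days post-dosing.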

[7] = Toxicity in po dosed mouse; assay type: organism-based; settings: in vivo; summary of the method: as §2
Mus musculus [8] = experiment: Toxicity in mouse assessed as death at 25 to 300 mg/kg, po measured for 3 days; assay type: organism-based; set-up: dose 25-300 mg/kg, route oral; settings: in vivo, 72 h; summary of the method: as §2
Plasmodium berghei [9] = experiment: Antimalarial activity against Plasmodium berghei str. ANKA infected in Swiss albino mouse assessed as survival at 0.048 mmol/kg/day, po qd for 3 days by microscopic analysis relative to control; assay type: functional
Summary of the method: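 P. berghei ANKA infected mice, 4-day suppressive test. Day 0: 0.2 ml of 2 x 10^7 parasitized erythrocytes given i.v. (donor blood, 20-30% parasitemia, diluted in saline). Oral dosing at 0.048 mmol/kg/day from 2 h post-infection, then days 1-3 at 24 h intervals. Vehicle 7% Tween, 3% ethanol in water. Five mice/group. Survival time recorded per mouse; mean compared with vehicle group.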

Leishmania aethiopica [10] = experiment: Ratio of miltefosine IC50 to compound IC50 for promastigote stage of Leishmania aethiopica; assay type: functional
Leishmania aethiopica [11] = experiment: Antileishmanial activity against promastigote stage of Leishmania aethiopica after 24 hrs by alamar blue staining-based […]; assay type: functional, organism-based
Summary of the method: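 L. aethiopica promastigotes, 3 × 10^6 per well, given compounds from DMSO stocks in three-fold dilutions at 10 to 0.04 µg/ml (final DMSO ≤0.1%), in duplicate, at room temperature (21 ± 1 °C). Alamar blue (resazurin) was added after 24 h and absorbance read 48 h later at 540 and 630 nm. Negative control was parasites, medium and DMSO.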

Plasmodium falciparum = experiment: Antiplasmodial activity against chloroquine-resistant Plasmodium falciparum RKL9 infected in human RBC assessed as effect on schizont maturation after 24 hrs by Geimsa staining-based assay; assay type: functional, organism-based; settings: RKL9, 24 h
Summary of the method: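 P. falciparum RKL9 in continuous culture in human B(+) RBC, parasitemia adjusted to 1-1.5%, RPMI 1640 with 10% AB(+) serum. Two-fold serial dilutions, compounds in ethanol (final ≤0.5%), 24 h at 37 °C, duplicate wells. Schizonts per 100 asexual parasites counted on Giemsa smears; % schizont maturation inhibition = (1 − Nt/Nc) × 100.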

SMILES | Activity (Plasmodium berghei [1]) [%] | Activity (Mus musculus [2]) | IC50 (Leishmania aethiopica [3]) [µg/mL] | Ratio IC50 (Leishmania aethiopica [4]) | Activity (Plasmodium berghei [5]) [%] | Activity (Mus musculus [6]) | MTD [7] [mg/kg] | Activity (Mus musculus [8]) | Survival (Plasmodium berghei [9]) [days] | Ratio IC50 (Leishmania aethiopica [10]) | IC50 (Leishmania aethiopica [11]) [µg/mL] | IC50 (Plasmodium falciparum) [nM]
CC(=O)N(C1=NN(C(C)=O)C(c2cn(-c3ccc(Br)cc3)nc2-c2ccc([N+](=O)[O-])cc2)S1)c1ccccc1 (stereo unspecified) | 12 | Non-toxic | 0.13 (≈ 0.215 µM) | 3 | 86.05 | Non-toxic | 300 | Non-toxic | 16.86 | 225 | 0.0142 (≈ 0.0235 µM) | –
Cc1ccc(-c2nn(-c3ccc(C)cc3)cc2/C=N/N=c2/scc(-c3ccc(Br)cc3)n2-c2ccccc2)cc1 | 2 | Non-toxic | 0.3 (≈ 0.496 µM) | – | 97.67 | Non-toxic | 300 | Non-toxic | 16.84 | – | 0.0311 (≈ 0.0514 µM) | 41.8
O=[N+]([O-])c1ccc(-c2nn(-c3ccc(Br)cc3)cc2C2CC(c3ccccc3)=NN2)cc1 (stereo unspecified) | 4 | Non-toxic | 1.11 (≈ 2.27 µM) | – | 95.35 | Non-toxic | 300 | Non-toxic | 17.6 | – | 2.12 (≈ 4.35 µM) | 42
O=C(/C=C/c1cn(-c2ccc(Br)cc2)nc1-c1ccc([N+](=O)[O-])cc1)c1ccccc1 | 3 | Non-toxic | 1.22 (≈ 2.57 µM) | – | 96.51 | Non-toxic | 300 | Non-toxic | 16.22 | – | 1.08 (≈ 2.28 µM) | 38.8
O=[N+]([O-])c1ccc(-c2nn(-c3ccc(Br)cc3)cc2/C=N/NC(=S)Nc2ccccc2)cc1 | 5 | Non-toxic | 0.21 (≈ 0.403 µM) | – | 94.19 | Non-toxic | 300 | Non-toxic | 14.84 | – | 0.0214 (≈ 0.041 µM) | 38.4
Cc1ccc(-c2nn(-c3ccc(Br)cc3)cc2/C=N/N=C2/SCC(=O)N2c2ccccc2)cc1 | 4 | Non-toxic | 0.32 (≈ 0.603 µM) | – | 95.35 | Non-toxic | 300 | Non-toxic | 16.86 | – | 0.0341 (≈ 0.0643 µM) | 36.4
